Reference: ChEMBL document CHEMBL3875163, “Novel urea and bis-urea primaquine derivatives with hydroxyphenyl or halogenphenyl substituents: Synthesis and biological evaluation” (Eur J Med Chem, 2016)
≈ marks a conversion by molar mass, not a printed value.

What was measured:
[1] = Growth inhibition of human MCF7 cells after 72 hrs by MTT assay; format: functional, cell-based; conditions: MCF7, 72 h
How it was run: (§1)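 Modified NCI DTP protocol: cells in DMEM with 10% FBS, 2 mM glutamine, antibiotics, 37 °C, 5% CO2; seeded 1 × 10^4 to 3 × 10^4 cells/ml on day 0, exposed to five 10-fold dilutions (10^-8 to 10^-4 M) for 72 h; solvent control. MTT read-out; quadruplicate points in three experiments; IC50 by linear regression of growth percentages bracketing 50%.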

[2] = Antioxidant activity assessed as DPPH radical scavenging activity at 100 uM after 20 mins relative to control; format: functional
How it was run: (§2)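 Compound in DMSO added to DPPH in absolute ethanol, 0.1 mM final; absorbance at 517 nm after 20 and 60 min at room temperature. At least triplicate.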

[3] = Antioxidant activity assessed as DPPH radical scavenging activity at 100 uM after 60 mins relative to control; format: functional; how it was run: as §2
[4] = Growth inhibition of human HeLa cells after 72 hrs by MTT assay; format: functional, cell-based
[5] = Antioxidant activity assessed as inhibition of AAPH-induced linoleic acid lipid peroxidation at 1 x 10^-4 M by UV-absorbance method relative to control; format: functional
How it was run: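 Linoleic acid peroxidation: 16 mM sodium linoleate dispersion in 0.05 M phosphate buffer pH 7.4 at 37 °C under air, initiated by AAPH (40 mM solution); compound at 1 × 10^-4 M; oxidation followed at 234 nm. At least triplicate.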

Glycine max = assay: Inhibition of soybean LOX assessed as reduction in conversion of sodium linoleate to 13-hydroperoxylinoleic acid at 1 x 10^-4 M relative to control
How it was run: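 Soybean lipoxygenase incubated at room temperature with sodium linoleate (0.1 mM) and test compound (DMSO stocks); formation of 13-hydroperoxylinoleic acid read at 234 nm. Single-point screening at 1 × 10^-4 M; IC50 from several concentrations. At least triplicate.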

[6] = Growth inhibition of human SW620 cells after 72 hrs by MTT assay; format: functional, cell-based; conditions: SW-620, 72 h; how it was run: as §1
[7] = Growth inhibition of human Molt4/C8 cells after 72 hrs by MTT assay; format: functional, cell-based; conditions: MOLT-4, 72 h
[8] = Growth inhibition of human CEM cells after 72 hrs by MTT assay; format: functional, cell-based; conditions: CCRF-CEM
[9] = Growth inhibition of mouse L1210 cells after 72 hrs by MTT assay; format: functional, cell-based; conditions: L1210, 72 h
[10] = Growth inhibition of human NCI-H460 cells after 72 hrs by MTT assay; format: functional, cell-based; conditions: NCI-H460, 72 h; how it was run: as §1
[11] = Growth inhibition of human MIAPaCa2 cells after 72 hrs by MTT assay; format: functional, cell-based; conditions: MIA PaCa-2, 72 h
Staphylococcus aureus [12] = assay: Antibacterial activity against methicillin resistant Staphylococcus aureus MFBF 10679 after 18 hrs by serial microdilution broth assay; format: functional; conditions: MFBF 10679, 18 h
How it was run: (§3)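 EUCAST-based broth microdilution in Mueller-Hinton broth. Glycerol stock cultures grown in trypticase soy broth 18 h at 37 °C; inoculum in PBS pH 7.4 at 0.5 McFarland, diluted 1:10 in broth. Compounds from DMSO stocks, 1000 to 0.78125 µg/ml; 18 h aerobic, 35 °C, dark. TTC 0.5 mg/ml added, 3 h, then HCl/isopropanol, A490. MIC = lowest concentration giving 50% inhibition vs untreated; duplicates, averaged.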

Staphylococcus aureus [13] = assay: Antibacterial activity against methicillin resistant Staphylococcus aureus MFBF 10682 after 18 hrs by serial microdilution broth assay; format: functional; conditions: MFBF 10682, 18 h; how it was run: as §3
Pseudomonas aeruginosa [14] = assay: Antibacterial activity against Pseudomonas aeruginosa ATCC 9027 after 18 hrs by serial microdilution broth assay; format: functional; conditions: ATCC 9027, 18 h; how it was run: as §3
Escherichia coli = assay: Antibacterial activity against Escherichia coli ATCC 10535 after 18 hrs by serial microdilution broth assay; format: functional; conditions: ATCC 10535, 18 h
How it was run: (§4)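 Broth microdilution MIC per EUCAST for aerobic bacteria in Mueller-Hinton broth, serial dilution 1000 to 0.78125 µg/ml from 10 mg/ml DMSO stocks. Inoculum from trypticase soy broth cultures (18 h, 37 °C), set to 0.5 McFarland in PBS pH 7.4, diluted 1:10. 18 h aerobic incubation at 35 °C in dark, then TTC 0.5 mg/ml for 3 h, HCl-isopropanol, A490. MIC = lowest concentration giving 50% inhibition versus untreated; duplicates.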

Staphylococcus aureus [15] = assay: Antibacterial activity against methicillin sensitive Staphylococcus aureus ATCC 25923 after 18 hrs by serial microdilution broth assay; format: functional; conditions: ATCC 25923, 18 h; how it was run: as §3
Pseudomonas aeruginosa [16] = assay: Antibacterial activity against Pseudomonas aeruginosa ATCC 27853 after 18 hrs by serial microdilution broth assay; format: functional; conditions: ATCC 27853, 18 h; how it was run: as §4
Enterococcus faecalis [17] = assay: Antibacterial activity against vancomycin resistant Enterococcus faecalis MFBF 11419 after 18 hrs by serial microdilution broth assay; format: functional; conditions: MFBF 11419, 18 h; how it was run: as §3
Staphylococcus aureus [18] = assay: Antibacterial activity against Staphylococcus aureus ATCC 6538 after 18 hrs by serial microdilution broth assay; format: functional; conditions: ATCC 6538, 18 h; how it was run: as §4
Bacillus spizizenii = assay: Antibacterial activity against Bacillus subtilis ATCC 6633 after 18 hrs by serial microdilution broth assay; format: functional; conditions: ATCC 6633, 18 h; how it was run: as §4
Enterococcus faecalis [19] = assay: Antibacterial activity against vancomycin susceptible Enterococcus faecalis ATCC 29212 after 18 hrs by serial microdilution broth assay; format: functional; conditions: ATCC 29212, 18 h; how it was run: as §4
Bacillus pumilus = assay: Antibacterial activity against Bacillus pumilus NCTC 8241 after 18 hrs by serial microdilution broth assay; format: functional; conditions: NCTC 8241, 18 h; how it was run: as §4
Bacillus cereus = assay: Antibacterial activity against Bacillus cereus ATCC 11778 after 18 hrs by serial microdilution broth assay; format: functional; conditions: ATCC 11778, 18 h; how it was run: as §4
Pseudomonas aeruginosa [20] = assay: Antibacterial activity against multi-drug resistant Pseudomonas aeruginosa MFBF after 18 hrs by serial microdilution broth assay; format: functional; how it was run: as §3
Staphylococcus aureus [21] = assay: Antibacterial activity against methicillin sensitive Staphylococcus aureus ATCC 25213 after 18 hrs by serial microdilution broth assay; format: functional; conditions: ATCC 25213, 18 h; how it was run: as §4
Candida albicans = assay: Antifungal activity against Candida albicans ATCC 90028 after 18 hrs by serial microdilution broth assay; format: functional; conditions: ATCC 90028, 18 h
How it was run: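 Yeast microdilution in RPMI 1640 with glutamine plus 2% glucose, 1000 to 0.78125 µg/ml from 10 mg/ml DMSO stocks. Growth read with XTT (10 mg/ml) mixed 7:1 with menadione (1 mg/ml in acetone), absorbance at 540 nm. MIC taken as lowest concentration giving 50% growth inhibition versus untreated cells; tests in duplicate.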

inhibition (Glycine max) [%]	SMILES	IC50 [1] [µM]	Activity [2] [%]	Activity [3] [%]	IC50 [4] [µM]	inhibition [5] [%]	IC50 [6] [µM]	IC50 [7] [µM]	IC50 [8] [µM]	IC50 [9] [µM]	IC50 [10] [µM]	IC50 [11] [µM]	further results
41.6	COc1cc(NC(C)CCCNC(=O)NNC(=O)Nc2cccc(O)c2)c2ncccc2c1 (stereo not drawn)	1.1	96.5	100	180	52.2	17	85	143	160	> 100	129	
51.4	COc1cc(NC(C)CCCNC(=O)NNC(=O)Nc2cccc(C(F)(F)F)c2)c2ncccc2c1 (stereo not drawn)	0.19	98.3	91.2	4.9	52.6	21	36	6.9	4	20	5.6	
49.9	COc1cc(NC(C)CCCNC(=O)Nc2ccc(O)cc2)c2ncccc2c1 (stereo not drawn)	5.2	95.5	94.5	70	54	30	21	23	21	34	57	
48.3	COc1cc(NC(C)CCCNC(=O)Nc2cccc(C(F)(F)F)c2)c2ncccc2c1 (stereo not drawn)	3.3	31.3	47.7	14	71.8	22	20	19	9.2	21	17	
39	COc1cc(NC(C)CCCNC(=O)NNC(=O)Nc2ccc(Cl)cc2)c2ncccc2c1 (stereo not drawn)	0.18	97.6	100	120	42.1	48	186	108	58	63	≥ 250	

Continued, compound first:

SMILES	inhibition (Glycine max) [%]	IC50 [1] [µM]	Activity [2] [%]	Activity [3] [%]	IC50 [4] [µM]	inhibition [5] [%]	IC50 [6] [µM]	IC50 [7] [µM]	IC50 [8] [µM]	IC50 [9] [µM]	IC50 [10] [µM]	IC50 [11] [µM]	further results
COc1cc(NC(C)CCCNC(=O)NNC(=O)Nc2cc(C(F)(F)F)cc(C(F)(F)F)c2)c2ncccc2c1 (stereo not drawn)	33.9	2.4	86.8	88	17	39.9	16	22	13	18	18	20	
COc1cc(NC(C)CCCNC(=O)Nc2ccc(F)cc2)c2ncccc2c1 (stereo not drawn)	39.8	26		24.7	20	64.4	25	24	26	18	26	21	
CN(C)[C@@H]1C(O)=C(C(N)=O)C(=O)[C@@]2(O)C(O)=C3C(=O)c4c(O)cccc4[C@@](C)(O)[C@H]3C[C@@H]12 [TETRACYCLINE]													MIC50 (Staphylococcus aureus [12]): 0.312 µg/mL (≈ 0.702 µM); MIC50 (Staphylococcus aureus [13]): 0.312 µg/mL (≈ 0.702 µM); MIC50 (Pseudomonas aeruginosa [14]): 3 µg/mL (≈ 6.75 µM); MIC50 (Escherichia coli): 2.5 µg/mL (≈ 5.63 µM); MIC50 (Staphylococcus aureus [15]): 0.312 µg/mL (≈ 0.702 µM); MIC50 (Pseudomonas aeruginosa [16]): 3 µg/mL (≈ 6.75 µM); MIC50 (Enterococcus faecalis [17]): > 128 µg/mL; MIC50 (Staphylococcus aureus [18]): 0.15 µg/mL (≈ 0.338 µM); MIC50 (Bacillus spizizenii): 0.312 µg/mL (≈ 0.702 µM); MIC50 (Enterococcus faecalis [19]): 0.312 µg/mL (≈ 0.702 µM); MIC50 (Bacillus pumilus): 0.156 µg/mL (≈ 0.351 µM); MIC50 (Bacillus cereus): 0.312 µg/mL (≈ 0.702 µM); MIC50 (Pseudomonas aeruginosa [20]): > 128 µg/mL; MIC50 (Staphylococcus aureus [21]): 0.156 µg/mL (≈ 0.351 µM)
C[C@@H](c1ncncc1F)[C@](O)(Cn1cncn1)c1ccc(F)cc1F [VORICONAZOLE]													MIC50 (Candida albicans): 0.5 µg/mL (≈ 1.43 µM)
